Data reported in PubChem BioAssay.
The source made the active and inactive calls.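 The calls were made as follows, unless noted: active = NADPH fluorescence slope more negative than the mean of all samples by about 3 SD, 99.7% confidence; inactive = the rest.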

What was measured:
[1] = inhibitors of TNFa-induced NFkB p65 translocation, primary screen, imaging, HUVEC, MLSMR starter and 10KST1 sets (AID 438;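 active = inhibition above 20% together with a positive visual image hit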;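 also: compound added about 3h40 before a 20 min TNFalpha stimulation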;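 as to inhibition: signal is the nuclear over cytoplasmic p65 intensity ratio per well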); settings: HUVEC TNFa-induced p65 nuclear translocation; cell count: measured here: nuclei count (cytotoxicity indicator), at 2.08 µM; inhibition: at 2 µM, stronger effect = higher value, 0% TNFa-plus-vehicle, 100% no-TNFa wells
[2] = endothelial E-selectin expression blockers – imaging, HUVEC, immunofluorescence, MLSMR starter and 10KST1 sets, primary screen (AID 487;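 active = visually confirmed hit in the image check and inhibition above 20%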;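 as to inhibition: signal is fraction of cell area covered by stained E-selectin grains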;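 as to nuclei count: 100% = median nuclei count of all wells on the same plate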); settings: HUVEC TNFalpha-induced E-selectin immunofluorescence imaging, at 2 µM; inhibition: stronger effect = higher value; nuclei count: measured here: cell number, toxicity
[3] = Primary imaging screen for DUSP6 inhibitors that restore phospho-Erk in transfected HeLa cells, chemical complementation (AID 609;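 active = compounds giving at least 50% inhibition in the cell-based MKP-3 phosphatase rescue imaging test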;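 as to inhibition: phospho-Erk level distribution per well compared with pooled transfected vehicle control wells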); settings: HeLa MKP-3 transfected, phospho-Erk imaging KS statistic, at 10 µM, cells stimulated with TPA for 15 min
[4] = biological target: Dual specificity protein phosphatase 6 (Homo sapiens) (UniProt Q16828); experiment: as above; settings: HeLa MKP-3 transfected, phospho-Erk imaging KS statistic; at 10 µM; stronger effect = higher value; cells stimulated with TPA for 15 min
[5] = biological target: Voltage-gated potassium channel subunit beta-2 (Rattus norvegicus) (UniProt P62483); experiment: inhibitors of rat Kvbeta2 reductase activity – biochemical, NADPH fluorescence, primary screen (AID 622;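 active = fluorescence slope higher than the sample average by over 3 SD, cut at about -0.22 in these data, passing the limit was not always enough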;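 also: slope of raw intensity against log time taken from 70 to 1610 s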); settings: recombinant KvBeta, 4-cyanobenzaldehyde reduction, at 10 µM, stronger effect = higher value
[6] = biological target: Voltage-gated potassium channel subunit beta-2 (Rattus norvegicus) (UniProt P62483); experiment: enhancers of rat Kvbeta2 NADPH turnover – biochemical, NADPH fluorescence, primary screen (AID 623); settings: Recombinant KvBeta, NADPH fluorescence decrease slope, 10 min; at 10 µM; stronger effect = lower value;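 also: fluorescence intensity change per second fitted from 20 to 320 s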
[7] = biological target: Muscarinic acetylcholine receptor M4 (Homo sapiens) (UniProt P08173); experiment: M4-linked GIRK flux change, two-sided – cell-based, HEK293 M4/GIRK, thallium flux, BTC-AM, M4 allosteric agonist project, primary screen (AID 625;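 active = fluorescence slope after compound addition differing from the mean of all tested samples at 99.7% confidence, mostly higher but some lower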;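 also: thallium influx through GIRK channels coupled to M4 in HEK293 cells with BTC-AM dye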); settings: at 10 µM, actives lie on both sides
Outline: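 Assay system: HEK293 cells with M4 receptor and GIRK channels / Controls: carbachol and DMSO controls / Schedule: 1 h dye loading, 2 min kinetic read / Technique: kinetic fluorescence with BTC-AM dye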

[8] = inhibitors of larval lipid processing in zebrafish, primary screen, whole organism, PED6 fluorescence, gall bladder and intestine (AID 686;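 active = a full or partial loss of lipid-probe fluorescence in the fish gall bladder, intestine or both, judged by eye; inactive = no fluorescence loss, or compound toxic to the fish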;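 also: larvae 5 to 7 days old with five fish per well; signal comes from phospholipase A2 cleavage of quenched PED6 carried via bile; overnight exposure to compound and PED6 before scoring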); settings: Zebrafish larvae PED6 lipid processing, fluorescence scoring; screened at 20 µM (by protocol)
Outline: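 Doses: 20 µM single dose. Test system: live zebrafish larvae aged 5-7 days, whole organism. Quantity: five larvae per well. Measured by: By-eye fluorescence microscopy. Reagent: ingested quenched lipid PED6 at 100 nM. Read-out: visual per-well fluorescence inhibition score. Times: overnight exposure of larvae to compound plus PED6.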

[9] = loss of swimming-algae plug formation – whole organism, Chlamydomonas reinhardtii, WT vs cilia-less mutant, absorbance, 96-well, primary screen (AID 463189;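 active = inhibition at or above 50% relative to wild type and mutant plate controls; inactive = inhibition below 50%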;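 also: 0% = wild type cc124 cells in DMSO and 100% = ciliumless bld1 mutant cells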); settings: Chlamydomonas reinhardtii gravitaxis, OD600 absorbance, 2 days; at 10 µM; stronger effect = higher value
[10] = measured here: cell density z-score
[11] = measured here: nuclear c-Myc green intensity z-score
[12] = measured here: nuclear pErk red intensity z-score, stronger effect = higher value

Sequence of Muscarinic acetylcholine receptor M4 (Homo sapiens) (P08173 whole entry, looked up): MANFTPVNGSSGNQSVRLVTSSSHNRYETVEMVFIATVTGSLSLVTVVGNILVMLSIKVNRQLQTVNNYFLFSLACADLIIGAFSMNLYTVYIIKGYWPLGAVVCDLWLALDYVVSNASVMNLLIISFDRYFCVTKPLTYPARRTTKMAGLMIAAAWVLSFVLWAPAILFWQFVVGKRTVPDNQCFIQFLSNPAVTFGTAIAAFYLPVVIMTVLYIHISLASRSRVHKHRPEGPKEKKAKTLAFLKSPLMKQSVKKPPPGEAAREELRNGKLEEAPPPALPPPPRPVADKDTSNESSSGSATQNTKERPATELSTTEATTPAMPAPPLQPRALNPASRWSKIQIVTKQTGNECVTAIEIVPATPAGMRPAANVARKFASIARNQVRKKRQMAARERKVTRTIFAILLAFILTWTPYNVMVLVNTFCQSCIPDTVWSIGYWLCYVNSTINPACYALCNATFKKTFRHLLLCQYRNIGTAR
Sequence of Dual specificity protein phosphatase 6 (Homo sapiens) (Q16828 whole entry, looked up): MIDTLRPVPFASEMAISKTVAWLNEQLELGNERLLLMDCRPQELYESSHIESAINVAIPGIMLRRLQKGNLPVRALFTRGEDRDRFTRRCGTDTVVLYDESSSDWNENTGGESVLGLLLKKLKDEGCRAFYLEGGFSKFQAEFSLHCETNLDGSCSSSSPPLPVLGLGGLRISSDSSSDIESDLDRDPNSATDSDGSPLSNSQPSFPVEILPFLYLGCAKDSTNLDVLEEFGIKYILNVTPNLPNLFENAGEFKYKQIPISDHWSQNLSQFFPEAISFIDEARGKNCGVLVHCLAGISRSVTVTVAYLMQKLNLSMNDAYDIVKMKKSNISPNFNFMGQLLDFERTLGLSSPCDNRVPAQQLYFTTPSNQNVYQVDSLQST
Sequence of Voltage-gated potassium channel subunit beta-2 (Rattus norvegicus) (P62483 whole entry, looked up): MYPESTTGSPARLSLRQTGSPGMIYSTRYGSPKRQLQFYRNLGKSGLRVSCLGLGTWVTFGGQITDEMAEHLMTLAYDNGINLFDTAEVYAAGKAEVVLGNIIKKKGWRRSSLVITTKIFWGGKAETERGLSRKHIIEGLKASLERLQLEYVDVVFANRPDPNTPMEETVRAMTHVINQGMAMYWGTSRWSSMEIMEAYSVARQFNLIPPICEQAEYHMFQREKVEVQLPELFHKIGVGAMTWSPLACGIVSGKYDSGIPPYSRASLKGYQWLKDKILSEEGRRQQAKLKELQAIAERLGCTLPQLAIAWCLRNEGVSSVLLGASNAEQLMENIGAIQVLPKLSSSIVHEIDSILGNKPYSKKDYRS

SMILES | cell count [1] | inhibition [1] | inhibition [2] | nuclei count [2] [%] | z-score [3, 10] | z-score [3, 11] | z-score [3, 12] | inhibition [4] | fluorescence slope [5] | NADPH fluorescence slope [6] | fluorescence slope [7] | outcome [8] | inhibition [9]
CCOC(=O)Oc1ccc2c(c1)C(C)=CC(C)(C)N2C(=O)OCC | 618 | 2.2% (inactive) | -42% (inactive) | 115 | 1.01 | 0.72 | 0.465 | -13.3% (inactive) | -0.433 (inactive) | -4.7e-05 (inactive) | 0.00572 (inactive) | inactive | -7.72% (inactive)
Cc1ccc(CNc2oc(COc3ccccc3Cl)nc2C#N)cc1 | 402 | -2.8% (inactive) | -40.3% (inactive) | 82.6 | -0.405 | -0.319 | -0.994 | 4.37% (inactive) | -0.387 (inactive) | 2.1e-06 (inactive) | 0.00728 (inactive) | inactive | 28.6% (inactive)
CC(NC(=O)Nc1ncccn1)(C(F)(F)F)C(F)(F)F | 705 | -8.4% (inactive) | -9.7% (inactive) | 107 | -2.34 | 2.27 | -1.54 | 3.97% (inactive) | -0.481 (inactive) | -0.000112 (inactive) | 0.00693 (inactive) | inactive | -10.4% (inactive)
CC1(C)Cc2c(c(-c3ccccc3Cl)[nH]c(=O)c2C#N)CO1 | 591 | 5.7% (inactive) | -106% (inactive) | 134 | 0.999 | -0.743 | 0.0604 | 11.9% (inactive) | -0.384 (inactive) | -2.7e-05 (inactive) | 0.00508 (inactive) | inactive | 20.5% (inactive)
Cc1ccc(-c2nnc(-c3ccccc3)o2)cc1Br | 570 | -3.8% (inactive) | 33% (inactive) | 98.9 | -0.752 | 0.492 | -1.02 | 1.63% (inactive) | -0.564 (inactive) | 6e-06 (inactive) | 0.00616 (inactive) | inactive | 2.02% (inactive)
COc1cc(C2Nc3cccc4cccc(c34)N2)cc(OC)c1OC(C)=O | 498 | -3.5% (inactive) | -2.1% (inactive) | 85.3 | 0.65 | -1.19 | 0.407 | -2.59% (inactive) | -0.474 (inactive) | 7.8e-06 (inactive) | 0.00327 (inactive) | inactive | 17.1% (inactive)
CCCc1cc(NCCN2CCOCC2)n2c(nc3ccccc32)c1C#N | 472 | 0.5% (inactive) | -144% (inactive) | 105 | -1.9 | 2.65 | 0.164 | 1.98% (inactive) | -0.324 (inactive) | 7.2e-06 (inactive) | 0.00729 (inactive) | inactive | -18.9% (inactive)
CN1CC2(C)CN(C(c3ccccc3)c3ccccc3)CC(C)(C1)C2O (centres undefined) | 529 | -8.9% (inactive) | -136% (inactive) | 154 | 1.6 | -0.0767 | -1.37 | 3.42% (inactive) | -0.479 (inactive) | -8.8e-05 (inactive) | 0.00415 (inactive) | inactive | -0.999% (inactive)
CCc1cc(=O)oc2cc(C)c(CN3CCCC3)c(O)c12 | 666 | -6.3% (inactive) | 27.1% (inactive) | 158 | -0.426 | -0.164 | -0.144 | -2.29% (inactive) | -0.444 (inactive) | -0.000155 (inactive) | 0.00438 (inactive) | inactive | 3.29% (inactive)
CCCC1CC(=O)OC1(C)C(=O)CSc1n[nH]c(-c2ccccc2)n1 (centres undefined) | 686 | -3.7% (inactive) | -35.6% (inactive) | 142 | 0.882 | 0.0839 | -0.223 | -9.66% (inactive) | -0.472 (inactive) | -1.5e-05 (inactive) | 0.00594 (inactive) | active; no signal in intestine only | -3.69% (inactive)
CCOc1ccc(N=C(NC#N)SCC(=O)NC2CC2)cc1 | 613 | -1.5% (inactive) | -40.6% (inactive) | 161 | 0.193 | 0.708 | 0.295 | -2.29% (inactive) | -0.491 (inactive) | -4.8e-05 (inactive) | 0.00628 (inactive) | inactive | -3.68% (inactive)
CC1N(O)C(c2ccc(Cl)cc2Cl)N(O)C1(C)C (centres undefined) | 482 | 1.9% (inactive) | -3.5% (inactive) | 94.1 | -0.283 | -1.5 | 1.54 | 7.93% (inactive) | -0.347 (inactive) | 9.2e-07 (inactive) | 0.00632 (inactive) | inactive | 43.1% (inactive)
Cn1c(Cn2cnc3ccccc32)nc2ccccc21 | 543 | 0.2% (inactive) | 22% (inactive) | 78.7 | 1.23 | -0.835 | -0.272 | -3.95% (inactive) | -0.431 (inactive) | 9.8e-06 (inactive) | 0.00479 (inactive) | inactive | 23% (inactive)
